System: HEK-293T
Test: Multiplex assay against HEK293T
Assay type: toxicity, cell-based
Conditions: human
Outline: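 Values for tubulin, mitochondrial-mass and membrane-permeability phenotypes are per cents of cells with healthy nuclei. These cells were identified by CellPathfinder machine-learning gating of live cells that had been stained at seeding with Hoechst33342, BioTracker Green Microtubule Cytoskeleton Dye, MitoTracker Red and Annexin V Alexa Fluor 680 and imaged on a CQ1 microscope at 37°C and 5% CO2 after compound addition. The gating first set Hoechst high-intensity objects apart from normal cells, then split normal cells into healthy, pyknosed or fragmented nuclei, and pyknosed cells into mitotic or apoptotic.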

[1] = 12 h, 1 µM, compound concentration 1 uM, replicate 1
[2] = 12 h, 1 µM, compound concentration 1 uM, replicate 2
[3] = 12 h, 10 µM, compound concentration 10 uM, replicate 1
[4] = 12 h, 10 µM, compound concentration 10 uM, replicate 2
[5] = 24 h, 1 µM, compound concentration 1 uM, replicate 1
[6] = 24 h, 1 µM, compound concentration 1 uM, replicate 2
[7] = 24 h, 10 µM, compound concentration 10 uM, replicate 1
[8] = 24 h, 10 µM, compound concentration 10 uM, replicate 2
[9] = 48 h, 1 µM, compound concentration 1 uM, replicate 1
[10] = 48 h, 1 µM, compound concentration 1 uM, replicate 2
[11] = 48 h, 10 µM, compound concentration 10 uM, replicate 1
[12] = 48 h, 10 µM, compound concentration 10 uM, replicate 2

## CC(C)COc1ccc(CNC(=O)N(Cc2ccc(F)cc2)C2CCN(C)CC2)cc1 [PIMAVANSERIN]
[1]
  Population Apoptotic (%): 39%
  Population Fragmented Nuclei (%): 5%
  Population Healthy Nuclei (%): 82%
  Population Hoechst High Intensity Objects (%): 6%
  Population Membrane Permeable-Phenotype (%): 0%
  Population Mitochondria Different-Phenotype (%): 50%
  Population Mitotic Cells (%): 60%
  Population Normal (%): 93%
  Population Pyknosed Nuclei (%): 11%
  Population Tubulin-Different-Phenotype (%): 49%
  Total Cell Count: 430
[2]
  Population Apoptotic (%): 54%
  Population Fragmented Nuclei (%): 7%
  Population Healthy Nuclei (%): 74%
  Population Hoechst High Intensity Objects (%): 11%
  Population Mitochondria Different-Phenotype (%): 68%
  Population Mitotic Cells (%): 46%
  Population Normal (%): 88%
  Population Pyknosed Nuclei (%): 18%
  Population Tubulin-Different-Phenotype (%): 35%
  Total Cell Count: 311
[3]
  Population Apoptotic (%): 62%
  Population Fragmented Nuclei (%): 10%
  Population Healthy Nuclei (%): 60%
  Population Hoechst High Intensity Objects (%): 19%
  Population Membrane Permeable-Phenotype (%): 0%
  Population Mitochondria Different-Phenotype (%): 89%
  Population Mitotic Cells (%): 37%
  Population Normal (%): 80%
  Population Pyknosed Nuclei (%): 28%
  Population Tubulin-Different-Phenotype (%): 81%
  Total Cell Count: 285
[4]
  Population Apoptotic (%): 79%
  Population Fragmented Nuclei (%): 7%
  Population Healthy Nuclei (%): 64%
  Population Hoechst High Intensity Objects (%): 25%
  Population Mitochondria Different-Phenotype (%): 87%
  Population Mitotic Cells (%): 20%
  Population Normal (%): 74%
  Population Pyknosed Nuclei (%): 27%
  Population Tubulin-Different-Phenotype (%): 66%
  Total Cell Count: 237
[5]
  Population Apoptotic (%): 33%
  Population Fragmented Nuclei (%): 9%
  Population Healthy Nuclei (%): 77%
  Population Hoechst High Intensity Objects (%): 6%
  Population Membrane Permeable-Phenotype (%): 2%
  Population Mitochondria Different-Phenotype (%): 42%
  Population Mitotic Cells (%): 66%
  Population Normal (%): 93%
  Population Pyknosed Nuclei (%): 13%
  Population Tubulin-Different-Phenotype (%): 40%
  Total Cell Count: 553
[6]
  Population Apoptotic (%): 48%
  Population Fragmented Nuclei (%): 4%
  Population Healthy Nuclei (%): 82%
  Population Hoechst High Intensity Objects (%): 8%
  Population Membrane Permeable-Phenotype (%): 0%
  Population Mitochondria Different-Phenotype (%): 55%
  Population Mitotic Cells (%): 51%
  Population Normal (%): 91%
  Population Pyknosed Nuclei (%): 12%
  Population Tubulin-Different-Phenotype (%): 30%
  Total Cell Count: 394
[7]
  Population Apoptotic (%): 81%
  Population Fragmented Nuclei (%): 10%
  Population Healthy Nuclei (%): 57%
  Population Hoechst High Intensity Objects (%): 27%
  Population Membrane Permeable-Phenotype (%): 0%
  Population Mitochondria Different-Phenotype (%): 94%
  Population Mitotic Cells (%): 18%
  Population Normal (%): 72%
  Population Pyknosed Nuclei (%): 31%
  Population Tubulin-Different-Phenotype (%): 77%
  Total Cell Count: 285
[8]
  Population Apoptotic (%): 84%
  Population Fragmented Nuclei (%): 12%
  Population Healthy Nuclei (%): 54%
  Population Hoechst High Intensity Objects (%): 34%
  Population Mitochondria Different-Phenotype (%): 100%
  Population Mitotic Cells (%): 15%
  Population Normal (%): 65%
  Population Pyknosed Nuclei (%): 32%
  Population Tubulin-Different-Phenotype (%): 69%
  Total Cell Count: 215
[9]
  Population Apoptotic (%): 27%
  Population Fragmented Nuclei (%): 13%
  Population Healthy Nuclei (%): 77%
  Population Hoechst High Intensity Objects (%): 5%
  Population Membrane Permeable-Phenotype (%): 1%
  Population Mitochondria Different-Phenotype (%): 31%
  Population Mitotic Cells (%): 72%
  Population Normal (%): 94%
  Population Pyknosed Nuclei (%): 8%
  Population Tubulin-Different-Phenotype (%): 33%
  Total Cell Count: 869
[10]
  Population Apoptotic (%): 48%
  Population Fragmented Nuclei (%): 9%
  Population Healthy Nuclei (%): 84%
  Population Membrane Permeable-Phenotype (%): 0%
  Population Mitochondria Different-Phenotype (%): 33%
  Population Mitotic Cells (%): 51%
  Population Pyknosed Nuclei (%): 6%
  Population Tubulin-Different-Phenotype (%): 21%
  Total Cell Count: 601
[11]
  Population Apoptotic (%): 75%
  Population Fragmented Nuclei (%): 29%
  Population Healthy Nuclei (%): 30%
  Population Hoechst High Intensity Objects (%): 52%
  Population Membrane Permeable-Phenotype (%): 0%
  Population Mitochondria Different-Phenotype (%): 88%
  Population Mitotic Cells (%): 24%
  Population Normal (%): 47%
  Population Pyknosed Nuclei (%): 40%
  Population Tubulin-Different-Phenotype (%): 58%
  Total Cell Count: 235
[12]
  Population Apoptotic (%): 61%
  Population Fragmented Nuclei (%): 31%
  Population Hoechst High Intensity Objects (%): 60%
  Population Mitochondria Different-Phenotype (%): 92%
  Population Mitotic Cells (%): 38%
  Population Normal (%): 40%
  Population Pyknosed Nuclei (%): 37%
  Population Tubulin-Different-Phenotype (%): 64%
  Total Cell Count: 205
